Measured values as given in ChEMBL document CHEMBL4725356, “Discovery of IACS-9439, a Potent, Exquisitely Selective, and Orally Bioavailable Inhibitor of CSF1R” (J Med Chem, 2020).

Legend:
[1] = Oral bioavailability in Beagle dog at 3 mg/kg and measured up to 24 hrs by LC-MS/MS analysis; format: ADME, organism-based, Canis lupus familiaris; settings: in vivo
Outline: (§1)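 Each species was dosed IV at 0.3 mg/kg and PO as follows: mouse 10 mg/kg, rat 3, dog 3, monkey 1. Plasma PK parameters derived were CL, Vss, IV half-life and oral bioavailability (F%).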

[2] = Oral bioavailability in Sprague-Dawley rat at 3 mg/kg and measured up to 24 hrs by LC-MS/MS analysis; format: ADME, organism-based; settings: in vivo; outline: as §1
[3] = Volume of distribution at steady state in Sprague-Dawley rat at 0.3 mg/kg, iv or 3 mg/kg, po and measured up to 24 hrs by LC-MS/MS analysis; format: ADME, organism-based; settings: in vivo, read-out: Vdss; outline: as §1
[4] = Volume of distribution at steady state in cynomolgus monkey at 0.3 mg/kg, iv or 1 mg/kg, po and measured up to 24 hrs by LC-MS/MS analysis; format: ADME, organism-based, Macaca fascicularis; settings: in vivo, read-out: Vdss; outline: as §1
[5] = Oral bioavailability in CD-1 mouse at 10 mg/kg and measured up to 24 hrs by LC-MS/MS analysis; format: ADME, organism-based; settings: in vivo; outline: as §1
[6] = Oral bioavailability in cynomolgus monkey at 1 mg/kg and measured up to 24 hrs by LC-MS/MS analysis; format: ADME, organism-based, Macaca fascicularis; settings: in vivo; outline: as §1
[7] = Volume of distribution at steady state in CD-1 mouse at 0.3 mg/kg, iv or 10 mg/kg, po and measured up to 24 hrs by LC-MS/MS analysis; format: ADME, organism-based; settings: in vivo, read-out: Vdss; outline: as §1
[8] = Volume of distribution at steady state in Beagle dog at 0.3 mg/kg, iv or 3 mg/kg, po and measured up to 24 hrs by LC-MS/MS analysis; format: ADME, organism-based, Canis lupus familiaris; settings: in vivo, read-out: Vdss; outline: as §1

Row | bioavailability [1] | bioavailability [2] | Vd [3] | Vd [4] | bioavailability [5] | bioavailability [6] | Vd [7] | Vd [8] | Structure (SMILES)
1 | 37% | 81% | 3.4 L/kg | 0.45 L/kg | 100% | 21% | 1 L/kg | 3 L/kg | COc1cc(OCc2ccnc(Nc3cnn(C)c3)n2)cc2sc(N[C@H]3CCCC[C@@H]3O)nc12
2 | 34% | 67% | 0.75 L/kg | 0.6 L/kg | > 90% | 72% | 1.8 L/kg | 1.3 L/kg | Nc1nccc(COc2ccc3nc(N[C@@H]4CCCC[C@H]4O)sc3c2)c1Cl
